From ChEMBL document CHEMBL3808321, “LAT-1 activity of meta-substituted phenylalanine and tyrosine analogs” (Bioorg Med Chem Lett, 2016)

Assays:
[1] = target: T1, Large neutral amino acids transporter small subunit 1 (Homo sapiens, UniProt Q01650); test: Substrate activity at human LAT1 expressed in HEK cells assessed as efflux rate of [3H]-gabapentin at 200 uM after 5 to 180 secs by scintillation counting based trans-stimulation assay; assay type: cell-based; details: HEK293
Outline: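 HEK-hLAT1 cells were preloaded with [3H]-gabapentin, then incubated with test agent at 200 μM. Efflux rate (fmol/min) was compared with efflux in the agent's absence and with L-leucine and L-arginine as positive and negative controls and L-phenylalanine and L-tyrosine as parent amino acids. Mean of at least three experiments.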

[2] = target: T1, Large neutral amino acids transporter small subunit 1; test: Inhibition of human LAT1 expressed in HEK cells assessed as reduction in uptake of [3H]-gabapentin at 200 uM after 3 mins by scintillation counting based cis-inhibition assay; assay type: cell-based; details: HEK293
Outline: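 HEK cells stably transfected with human LAT-1 cDNA. Test agent at 200 μM competed with [3H]-gabapentin for cellular uptake. Results are % inhibition relative to background signal without inhibitor, with mean of at least three experiments.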

[3] = target: T1, Large neutral amino acids transporter small subunit 1; test: Inhibition of human LAT1 expressed in HEK cells assessed as reduction in uptake of [3H]-gabapentin after 3 mins by scintillation counting based cis-inhibition assay; assay type: cell-based, HEK293

T1 sequence (Q01650 whole entry): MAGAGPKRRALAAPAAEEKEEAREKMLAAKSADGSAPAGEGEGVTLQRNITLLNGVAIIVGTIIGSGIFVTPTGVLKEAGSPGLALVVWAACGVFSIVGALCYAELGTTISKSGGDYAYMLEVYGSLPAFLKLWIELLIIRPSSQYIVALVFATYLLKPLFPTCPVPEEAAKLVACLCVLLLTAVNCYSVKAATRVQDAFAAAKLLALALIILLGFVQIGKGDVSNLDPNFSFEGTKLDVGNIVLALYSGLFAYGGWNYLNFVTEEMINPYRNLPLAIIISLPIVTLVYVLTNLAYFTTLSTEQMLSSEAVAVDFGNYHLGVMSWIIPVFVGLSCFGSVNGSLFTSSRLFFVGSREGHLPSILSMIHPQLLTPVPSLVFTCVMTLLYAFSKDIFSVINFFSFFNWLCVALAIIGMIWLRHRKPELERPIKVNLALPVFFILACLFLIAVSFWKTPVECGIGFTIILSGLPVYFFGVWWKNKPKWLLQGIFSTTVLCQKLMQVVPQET

SMILES	Activity [1] [fmol/min]	inhibition [2] [%]	IC50 [3] [µM]
N[C@@H](Cc1ccc(O)c(Br)c1)C(=O)O	1.8	86	–
N[C@@H](Cc1ccc(O)cc1)C(=O)O	2.1	68	–
N[C@@H](Cc1ccc(O)c(I)c1)C(=O)O	2.4	77	–
CCc1cccc(C[C@H](N)C(=O)O)c1	3.1	77	–
N[C@@H](Cc1cccc(Cl)c1)C(=O)O	2.6	84	–
N[C@@H](Cc1ccc(O)c(Cc2ccccc2)c1)C(=O)O	1.3	96	9.1
Cc1cc(C[C@H](N)C(=O)O)ccc1O	3.3	56	–
CC(C)(C)c1cc(C[C@H](N)C(=O)O)ccc1O	1.5	81	–
CCc1cc(C[C@H](N)C(=O)O)ccc1O	2.4	68	–
N[C@@H](Cc1cccc(Cc2ccccc2)c1)C(=O)O	0.8	98	7.3
COc1ccc(C[C@H](N)C(=O)O)cc1C	2.9	75	–
N=C(N)NCCC[C@H](N)C(=O)O	0.8	49	–
N[C@@H](Cc1cccc(I)c1)C(=O)O	1.9	91	–
Cc1ccc(C[C@H](N)C(=O)O)cc1	2.7	86	–
N[C@@H](Cc1ccc(O)c(Cl)c1)C(=O)O	2.7	63	–
N[C@@H](Cc1cccc(F)c1)C(=O)O	2.3	79	–
N[C@@H](Cc1ccc(O)c(-c2ccccc2)c1)C(=O)O	1.2	83	–
N[C@@H](Cc1cccc(-c2ccccc2)c1)C(=O)O	0.8	98	6.6
CC(C)c1cccc(C[C@H](N)C(=O)O)c1	1.7	91	–
CC(C)c1cc(C[C@H](N)C(=O)O)ccc1O	2.8	80	–
N[C@@H](Cc1ccccc1)C(=O)O	3.6	85	–
N[C@@H](Cc1ccc(O)c(F)c1)C(=O)O	3	63	–
CC(C)C[C@H](N)C(=O)O	3.5	78	–
CC(C)(C)c1cccc(C[C@H](N)C(=O)O)c1	1.5	87	–
N[C@@H](Cc1cccc(Br)c1)C(=O)O	3	86	–
